pIC50, pKi: −log10 of the molar value.
Columns and labels:
[1] = target: T1, Beta-lactamase (Enterobacter cloacae, UniProt P05364); assay: Inhibition of Enterobacter cloacae beta-lactamase P99 after 5 seconds incubation with nitrocefin substrate by spectrophotometry
[2] = Inhibition of beta-lactamase CTX-M-15 assessed as nitrocefin hydrolysis after 5 mins enzyme-compound preincubation
[3] = Inhibition of beta-lactamase KPC-2 assessed as nitrocefin hydrolysis after 5 mins enzyme-compound preincubation
Method in brief: (§1)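 Enzyme and inhibitor were preincubated 5 min at 37°C. The inhibitor was tested at 11 concentrations from 1 nM to 100 µM. Final enzyme concentrations were TEM-1 0.25 nM, CTX-M-15 0.35 nM, KPC-2 3 nM and SHV-4 6 nM. Nitrocefin was at 100 µM. Initial rates were read at 485 nm over the first minute. Each value is the mean of at least two independent experiments.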

[4] = Inhibition of beta-lactamase TEM- 1 assessed as nitrocefin hydrolysis after 5 mins enzyme-compound preincubation; method in brief: as §1
[5] = Inhibition of beta-lactamase SHV-4 assessed as nitrocefin hydrolysis after 5 mins enzyme-compound preincubation; method in brief: as §1
[6] = target: T1, Beta-lactamase; assay: Inhibition of Enterobacter cloacae beta-lactamase P99 assessed as nitrocefin hydrolysis after 5 mins enzyme-compound preincubation
[7] = Inhibition of beta-lactamase TEM-1 after 5 seconds incubation with nitrocefin substrate by spectrophotometry
Method in brief: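 Direct competition with reporter substrate at 37°C: inhibitor concentrations were premixed with 100 µM nitrocefin, and the reaction was started with 0.25 nM purified TEM-1. Nitrocefin hydrolysis was followed spectrophotometrically at 485 nm. Initial velocity over the first 5 s was compared with the no-inhibitor control, and KI was derived by equation 2. Means of at least two independent experiments.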

T1 sequence (P05364 whole entry): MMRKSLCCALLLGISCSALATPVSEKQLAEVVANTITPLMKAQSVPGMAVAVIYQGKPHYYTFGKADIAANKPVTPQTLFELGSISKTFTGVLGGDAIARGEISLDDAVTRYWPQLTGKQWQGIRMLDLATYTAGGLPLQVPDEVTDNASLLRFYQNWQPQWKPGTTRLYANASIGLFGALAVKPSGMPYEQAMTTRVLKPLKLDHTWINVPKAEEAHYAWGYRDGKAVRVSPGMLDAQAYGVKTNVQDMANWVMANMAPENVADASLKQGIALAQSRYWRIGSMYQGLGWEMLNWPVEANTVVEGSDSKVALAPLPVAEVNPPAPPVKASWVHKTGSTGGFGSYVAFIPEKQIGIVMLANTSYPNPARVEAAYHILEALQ

Compound	pKi [1]	pIC50 [2]	pIC50 [3]	pIC50 [4]	pIC50 [5]	pIC50 [6]	pKi [7]
NC(=O)[C@@H]1CC[C@@H]2CN1C(=O)N2OS(=O)(=O)O (relative stereo) [AVIBACTAM]	5.11	8.30	6.77	8.10	8.52	7.00	6.59
O=C(O)[C@H]1/C(=C/CO)O[C@@H]2CC(=O)N21 [CLAVULANIC ACID]	–	–	< 4.00	7.24	8.40	–	6.10
CC1(C)[C@H](C(=O)O)N2C(=O)C[C@H]2S1(=O)=O [SULBACTAM]	–	6.64	4.24	5.81	6.59	–	–
C[C@]1(Cn2ccnn2)[C@H](C(=O)O)N2C(=O)C[C@H]2S1(=O)=O [TAZOBACTAM]	–	8.22	4.30	7.49	7.26	–	7.52

From ChEMBL document CHEMBL1687818, “Mechanistic studies of the inactivation of TEM-1 and P99 by NXL104, a novel non-beta-lactam beta-lactamase inhibitor” (Antimicrob Agents Chemother, 2010)
